In ChEMBL document CHEMBL4270643, “Structure-based drug design: Synthesis and biological evaluation of quinazolin-4-amine derivatives as selective Aurora A kinase inhibitors” (Eur J Med Chem, 2018):
The source made the active and inactive calls. No cut-off for these calls is given here.

Tests used:
[1] = species on record: Homo sapiens; experiment: Selectivity ratio of IC50 for Aurora B (unknown origin) to IC50 for Aurora A (unknown origin)
[2] = tested on: Mus musculus; experiment: Toxicity in BALB/c athymic nude mouse xenografted with human MDA-MB-231 cells assessed as effect on MCH level at 30 mg/kg, ig administered every 2 days for 18 days measured post last dose; type: organism-based; conditions: in vivo, po
Summary of the method: (§1)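 After the 18-day intragastric course (every 2 days), blood cell counts taken from untreated, vehicle and dosed mice; groups compared by unpaired two-tailed t-test; mean ±SD, n=4.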

[3] = tested on: Mus musculus; experiment: Toxicity in BALB/c athymic nude mouse xenografted with human MDA-MB-231 cells assessed as effect on RDW-SD level at 30 mg/kg, ig administered every 2 days for 18 days measured post last dose; type: organism-based; conditions: in vivo, po; summary of the method: as §1
[4] = tested on: Mus musculus; experiment: Toxicity in BALB/c athymic nude mouse xenografted with human MDA-MB-231 cells assessed as effect on spleen weight at 30 mg/kg, ig administered every 2 days for 18 days measured post last dose; type: organism-based; conditions: in vivo, po
Summary of the method: (§2)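 Xenograft-bearing nude mice dosed intragastrically every 2 days for 18 days; body weight tracked throughout. After treatment ended, liver, lung, kidney and spleen weighed in untreated, vehicle and dosed groups; unpaired two-tailed t-test; mean ±SD, n=4.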

[5] = biological target: T1, Aurora kinase A (Homo sapiens) (UniProt O14965); experiment: Inhibition of Aurora A phosphorylation at Thr288 residue in human 293T cells at 1 to 2 uM after 24 hrs by western blot analysis; type: cell-based
T1 sequence (whole entry): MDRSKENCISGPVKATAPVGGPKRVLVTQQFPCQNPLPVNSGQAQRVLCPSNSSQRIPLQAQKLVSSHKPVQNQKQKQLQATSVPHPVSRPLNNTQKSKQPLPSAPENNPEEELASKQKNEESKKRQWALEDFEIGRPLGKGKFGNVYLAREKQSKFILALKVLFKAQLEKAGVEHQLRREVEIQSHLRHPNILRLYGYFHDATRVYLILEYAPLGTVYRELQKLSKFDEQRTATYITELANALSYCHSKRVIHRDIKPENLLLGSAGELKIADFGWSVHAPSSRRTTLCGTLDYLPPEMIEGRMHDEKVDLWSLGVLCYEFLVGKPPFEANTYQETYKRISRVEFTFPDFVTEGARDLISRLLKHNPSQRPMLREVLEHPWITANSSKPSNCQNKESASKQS
Summary of the method: (§3)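 293T cells treated 24 h with increasing doses or 0.1% DMSO control; lysates probed by Western blot for p-Aurora A (Thr288) and p-histone H3 (Ser10), with GAPDH as loading control.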

[6] = biological target: T1, Aurora kinase A (Homo sapiens); experiment: Inhibition of Aurora A phosphorylation at Thr288 residue in human 293T cells at 1 uM after 24 hrs by western blot analysis; type: cell-based; summary of the method: as §3
[7] = biological target: T2, Aurora kinase A (Homo sapiens, UniProt O14965); experiment: Inhibition of Aurora A (unknown origin) using FAM-labelled peptide as substrate pretreated for 10 mins followed by substrate addition and measured after 60 mins by fluorescence assay
T2 sequence (O14965 whole entry): T1 sequence (whole entry)
Summary of the method: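 Kinase IC50 values are the mean of at least two independent experiments; selectivity is the Aurora A/B ratio of these IC50s.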

[8] = tested on: Mus musculus; experiment: Toxicity in BALB/c athymic nude mouse xenografted with human MDA-MB-231 cells assessed as effect on HCT level at 30 mg/kg, ig administered every 2 days for 18 days measured post last dose; type: organism-based; conditions: in vivo, po; summary of the method: as §1
[9] = tested on: Mus musculus; experiment: Toxicity in BALB/c athymic nude mouse xenografted with human MDA-MB-231 cells assessed as effect on kidney weight at 30 mg/kg, ig administered every 2 days for 18 days measured post last dose; type: organism-based; conditions: in vivo, po; summary of the method: as §2
[10] = tested on: MDA-MB-231; experiment: Induction of morphological changes in human MDA-MB-231 cells assessed as monopolar/multipolar spindle formation at 1 uM by DAPI staining based microscopic analysis; type: functional, cell-based
Summary of the method: (§4)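 MDA-MB-231 cells incubated 24 h with 1 µM compound or 0.1% DMSO; immunofluorescence imaging of centrosomes, spindles and nuclei at ×1000 to score spindle polarity and chromosome alignment at the metaphase plate.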

[11] = tested on: Mus musculus; experiment: Toxicity in BALB/c athymic nude mouse xenografted with human MDA-MB-231 cells assessed as effect on WBC level at 30 mg/kg, ig administered every 2 days for 18 days measured post last dose; type: organism-based; conditions: in vivo, po; summary of the method: as §1
[12] = tested on: MOLT-4; experiment: Antiproliferative activity against human MOLT4 cells after 48 hrs by CCK8 assay; type: functional, cell-based; conditions: Homo sapiens, MOLT-4, 48 h; read-out: IC50
[13] = tested on: MDA-MB-231; experiment: Induction of apoptosis in human MDA-MB-231 cells assessed as annexin-V positive cells at 2 uM after 48 hrs by Annexin-V-FITC/propidium iodide staining based flow cytometry (reference value: 15.46 +/- 1.18%); type: functional
[14] = tested on: HeLa; experiment: Antiproliferative activity against human HeLa cells after 48 hrs by CCK8 assay; type: functional, cell-based; conditions: Homo sapiens, HeLa, 48 h; read-out: IC50
[15] = tested on: MDA-MB-231; experiment: Antiproliferative activity against human MDA-MB-231 cells after 48 hrs by CCK8 assay; type: functional, cell-based; conditions: MDA-MB-231, 48 h
[16] = tested on: SK-BR-3; experiment: Antiproliferative activity against human SKBR3 cells after 48 hrs by CCK8 assay; type: functional, cell-based; conditions: Homo sapiens, SK-BR-3, 48 h; read-out: IC50
[17] = tested on: MCF7; experiment: Antiproliferative activity against human MCF7 cells after 48 hrs by CCK8 assay; type: functional, cell-based; conditions: Homo sapiens, MCF7, 48 h; read-out: IC50
[18] = tested on: MDA-MB-231; experiment: Induction of morphological changes in human MDA-MB-231 cells assessed as defects in chromosomal alignment at 1 uM by DAPI staining based microscopic analysis; type: functional, cell-based; summary of the method: as §4
[19] = tested on: MDA-MB-231; experiment: Antitumor activity against human MDA-MB-231 cells xenografted in BALB/c athymic nude mouse assessed as tumor weight at 30 mg/kg, ig administered every 2 days for 18 days (reference value: 1.7 +/- 0.84 g); type: functional
Summary of the method: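 Nude mice with established MDA-MB-231 xenografts dosed intragastrically every 2 days for 18 days; vehicle control group; n=4 per group. Tumor volume estimated over time and compared by two-way repeated-measures ANOVA; dissected tumors weighed at end. Data as mean ±SD.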

[20] = tested on: MDA-MB-231; experiment: Cell cycle arrest in human MDA-MB-231 cells assessed as accumulation at G2/M phase after 24 hrs by propidium iodide staining based flow cytometry; type: functional
Summary of the method: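 MDA-MB-231 cells exposed to test compound at indicated doses, MLN8237, or 0.1% DMSO control for 24 h; cell-cycle distribution, including G2/M and 4N/8N populations, read by flow cytometry.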

[21] = tested on: Mus musculus; experiment: Toxicity in BALB/c athymic nude mouse xenografted with human MDA-MB-231 cells assessed as effect on RBC level at 30 mg/kg, ig administered every 2 days for 18 days measured post last dose; type: organism-based; conditions: in vivo, po; summary of the method: as §1
[22] = tested on: MDA-MB-231; experiment: Inhibition of colony formation in human MDA-MB-231 cells assessed as reduction in number of colonies at 3 uM after 7 days by crystal violet staining based assay; type: functional, cell-based
Summary of the method: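 Colony formation of MDA-MB-231 cells grown 7 days with 3 µM compound or 0.1% DMSO; colony numbers counted and compared against control.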

[23] = tested on: Mus musculus; experiment: Toxicity in BALB/c athymic nude mouse xenografted with human MDA-MB-231 cells assessed as effect on PLT level at 30 mg/kg, ig administered every 2 days for 18 days measured post last dose; type: organism-based; conditions: in vivo, po; summary of the method: as §1
[24] = tested on: DU-145; experiment: Antiproliferative activity against human DU145 cells after 48 hrs by CCK8 assay; type: functional, cell-based; conditions: DU-145, 48 h

- Ratio IC50 [1]: 66
- inhibition [5]: Active
- inhibition [6]: Active
- IC50 [7]: 0.038 µM
- IC50 [12]: 0.821 µM
- IC50 [14]: 0.45 µM
- IC50 [15]: 1.19 µM
- IC50 [16]: 2.4 µM
- IC50 [17]: 2.23 µM
- IC50 [24]: 2.05 µM
Compound: CCOC(=O)C1CCN(c2ccc3c(Nc4cc(C)[nH]n4)nc(-c4ccccc4)nc3c2)CC1
- Activity [2]: Non-Toxic
- Activity [3]: Non-Toxic
- Activity [4]: Non-Toxic
- Activity [8]: Non-Toxic
- Activity [9]: Non-Toxic
- Activity [10]: Active
- Activity [11]: Non-Toxic
- Activity [13]: 42.33%
- Activity [18]: Active
- Activity [19]: 0.85 g
- Activity [20]: Dose-dependent effect
- Activity [21]: Non-Toxic
- Activity [22]: Active
- Activity [23]: Non-Toxic
